# Screens (PubChem)
# Rows were chosen to be rich in hits. Some 2.8% of all compounds tested hit in one or more screens of this group.
# PAFAH1B3 FP inh – inhibitors of human PAFAH1B3; AID 492972; Q15102; inhibition, % at 3.39 µM; recombinant PAFAH1B3, FP-rhodamine probe, fluorescence polarization; 340,000 tested, 0.28% active;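 active means inhibition above the screen-wide average of all tested compounds plus 3 SD, cut at about 25% in these data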
# Target sequence (Q15102 whole entry, looked up): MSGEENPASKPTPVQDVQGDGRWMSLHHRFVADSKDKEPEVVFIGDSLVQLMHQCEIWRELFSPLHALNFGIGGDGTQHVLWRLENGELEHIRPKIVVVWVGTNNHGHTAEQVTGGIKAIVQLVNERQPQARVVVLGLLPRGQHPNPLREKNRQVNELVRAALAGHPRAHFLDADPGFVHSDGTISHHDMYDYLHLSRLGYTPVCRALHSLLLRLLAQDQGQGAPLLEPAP
# pPAFAH FP inh – inhibitors of human plasma PAF acetylhydrolase (pPAFAH); Q13093; recombinant pPAFAH, FP-rhodamine probe fluorescence polarization; inhibition, % at 3.39 µM; 330,000 tested, 1.5% active; AID 463082;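 active means inhibition above the mean inhibition across the screen plus 3 SD, cut at about 25% in these data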;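 further: inhibitors block binding of the rhodamine activity-based probe so polarization drops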
# HTRA1 inh – HTRA1 (human) protease inhibition; Q92743; recombinant HTRA1, FP-rhodamine activity-based probe, fluorescence polarization; inhibition, % at 5.96 µM; 340,000 tested, 0.5% active; AID 504803; in the data active means inhibition above about 36%
# PAFAH1B2 FP inh – blocks human PAF acetylhydrolase 1b catalytic subunit 2 | P68402 | recombinant PAFAH1B2, FP-rhodamine activity probe, fluorescence polarization | inhibition, % at 3.39 µM | 340,000 tested, 1.2% active;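 active means inhibition above the mean of all tested compounds plus 3 SD, cut at about 24% in these data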
# Target sequence (P68402 whole entry, looked up): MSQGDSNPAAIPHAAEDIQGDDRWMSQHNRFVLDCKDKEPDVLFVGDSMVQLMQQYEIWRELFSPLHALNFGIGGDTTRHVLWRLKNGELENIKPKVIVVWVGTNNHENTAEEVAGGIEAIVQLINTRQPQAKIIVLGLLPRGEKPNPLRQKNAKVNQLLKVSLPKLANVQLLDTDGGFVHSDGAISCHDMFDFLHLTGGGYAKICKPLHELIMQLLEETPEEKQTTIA
# PAFAH2 inh – PAFAH2 (human) inhibition. Q99487. recombinant PAFAH2, FP-rhodamine activity probe, fluorescence polarization. inhibition, % at 3.39 µM. 340,000 tested, 0.99% active;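 active means inhibition above the mean over all tested compounds plus 3 SD, cut at about 30% in these data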;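 further: inhibitors block probe labeling of enzyme so polarization drops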
# mABHD4 FP – inhibitors of mouse ABHD4; purified mABHD4, FP-Rh probe fluorescence polarization; inhibition, % at 8.92 µM; Q8VD66; 370,000 tested, 0.54% active;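 active means inhibition exceeding the mean over every tested compound plus 3 SD, cut at about 30% in these data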
#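 system = mouse ABHD4 enzyme, wild type | medium = HEPES pH 7.0, NaCl, Pluronic buffer | also added = FP-Rh probe | incubation = Enzyme–compound pre-incubation 45 min, then probe 60 min, both 25 °C | technique = fluorescence polarization, excitation 525 nm, emission 598 nm, BODIPY TMR filters | controls = S159A mutant high control, sample median low control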
# ABHD4 confirm – ABHD4 (mouse) inhibition, FP confirmation; shares compounds with mABHD4 FP; purified mABHD4, FP-Rh probe fluorescence polarization; inhibition, % at 8.92 µM; 1,800 tested, 55% active; AID 720658;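 active means mean inhibition across replicates above the hit cutoff set in the primary screen, cut at about 30% in these data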
# A number is an active result; i = inactive; nt = not tested or not shown.
SMILES,PAFAH1B3 FP inh,pPAFAH FP inh,HTRA1 inh,PAFAH1B2 FP inh,PAFAH2 inh,mABHD4 FP,ABHD4 confirm
CCC[C@H]1[C@@H](NC(=O)Nc2ccc3c(c2)OCO3)CC[C@@]23CCCN2C(=O)CCC[C@@H]13,nt,nt,nt,nt,nt,i,nt
COc1cc2c(cc1NC(=O)CSc1nnc(-c3cccnc3)n1-c1ccc(Br)cc1)oc1ccccc12,nt,nt,nt,nt,nt,i,nt
O=C(O)c1ccc(Nc2ccc(Cl)c(Cl)c2)c([N+](=O)[O-])c1,i,nt,i,i,i,44,62
C=CCOC(=O)N[C@H](c1ccccc1)[C@H](C)/C=C/CC(=O)OC,nt,nt,nt,nt,nt,i,nt
Cc1ccc2nc3sc(C(=O)N4CCN(C)CC4)cc3cc2c1,nt,nt,nt,nt,nt,i,nt
C(=N\Nc1nc2ccccc2[nH]1)/c1cccc2nccnc12,nt,i,nt,nt,nt,i,nt
COc1ccc(/C=N/Nc2cc(C)nc3ccc(OC)cc23)c(OC)c1,i,i,i,i,i,31,51
O=C(NNC(=O)c1cc(O)c(O)c(O)c1)NC1CCCCC1,i,i,i,i,i,31,i
CCOC(=O)CNC(=O)N(C)[C@H]1C[C@H]2c3[nH]c4c(-c5cccc(C)c5)cccc4c3CCN2C(=O)[C@H]1[C@H](C)O,nt,nt,nt,nt,nt,i,nt
CC1CCN(c2ccc(C(=O)O)cc2NS(=O)(=O)c2ccc(Cl)s2)CC1,nt,nt,nt,nt,nt,38,44
O=C(NNC(=S)NCc1ccco1)c1ccc(Cl)s1,i,i,i,i,i,i,nt
S=C(Nc1cccc(Br)c1)OC1CCC12CCC(c1ccccc1)CC2 (stereo unspecified),nt,nt,nt,nt,nt,i,nt
CCCCCn1c(CN2CCN(C)CC2)nc2c1c(=O)n(C)c(=O)n2C,i,i,i,i,i,30,i
COc1ccccc1C1Nc2cccc3cccc(c23)N1,i,i,i,i,i,55,53
O=C(NCc1ccccc1)c1cccc(COc2ccc3c(c2)CCC3)c1,i,i,i,i,i,i,nt
COc1ccc(N2C(=O)CS/C2=C\[N+](=O)[O-])cc1,i,i,i,i,i,30.2,i
O=C(c1cccs1)n1ccc2ccc(-c3ccc4ccn(Cc5ccccc5)c4c3)cc21,nt,nt,nt,nt,nt,i,nt
O=c1cc(CSc2nnnn2-c2ccccc2)[nH]c2[nH]n(-c3ccccc3)c(=O)c12,i,i,i,i,i,32,i
Cc1noc(C)c1COC(=O)c1cccc(S(=O)(=O)N2CCOCC2)c1,i,i,i,i,i,i,nt
Nc1ccc(Oc2ccc(N)c([N+](=O)[O-])c2)cc1[N+](=O)[O-],nt,nt,i,nt,nt,i,nt
NC(=S)N/N=C1\c2ccccc2-c2c(C(=O)O)cccc21,i,i,i,i,i,41.9,47.1
Nc1nc(N)c2cc(CNc3ccc(Cl)c(Cl)c3)ccc2n1,nt,nt,i,nt,nt,38,36
CN(CCC#N)c1ccc(/C=C(\C#N)c2ccccn2)cc1,i,i,i,i,i,89,i
CCOc1ccc(NS(=O)(=O)c2ccc3c(c2)N(C(C)=O)CC3)cc1,i,i,i,i,i,i,nt
Cc1cn([C@@H](CCCCNC(=O)OC(C)(C)C)C(=O)NCCCCCCCCCCC(=O)N2CCN(C(=O)OC(C)(C)C)CC2)nn1,i,i,i,i,i,nt,nt
SMILES,PAFAH1B3 FP inh,pPAFAH FP inh,HTRA1 inh,PAFAH1B2 FP inh,PAFAH2 inh,mABHD4 FP,ABHD4 confirm
C/C(=N\Nc1ccc(Cl)c(C(=O)O)c1)c1ccc[nH]1,i,33,i,i,i,35,50
CCCCCCc1cc2cc(C(=O)OCC)c(=O)oc2cc1O,i,i,i,i,i,i,nt
O=S(=O)(c1ccc(F)cc1)N1CCN(CCc2ccccc2)CC1,i,i,i,i,i,i,nt
O=C(NN1C(=O)/C(=C/c2ccc(O)c([N+](=O)[O-])c2)SC1=S)c1ccccc1Cl,i,i,i,i,i,49,37
CC1CCN(c2ccc(C(=O)O)cc2NS(=O)(=O)c2ccc(Br)cc2)CC1,i,i,i,28,i,39,31
CCc1ccc(OCC(=O)Nc2ccc(N3CCN(C(=O)c4ccccc4)CC3)cc2)cc1,i,i,i,i,i,58,i
C[C@@H]1OC(C2CCCCC2)N(C)[C@H]2C[C@H]3c4[nH]c5c(-c6ccc7c(c6)OCO7)cccc5c4CCN3C[C@@H]12 (stereo partly specified),nt,nt,nt,nt,nt,i,nt
O=C(N/N=C/c1c(O)ccc2ccccc12)c1cccnc1,i,25,i,i,i,30,32
Cc1cc(=O)oc2cc(OCC(=O)Nc3ccccc3C(=O)O)ccc12,i,i,i,i,i,35,39
COCc1cn(-c2cccc(-c3noc4c3C(=O)N(CC(=O)N3CCOCC3)CC4)c2)nn1,nt,nt,nt,nt,nt,32,i
CC(C)CN1C[C@@H]2CSCCS(=O)(=O)N2C1=O,nt,nt,nt,nt,nt,i,nt
CNC[C@H](Cc1ccccc1)NC[C@@H](Cc1cccc2ccccc12)NCCc1ccc(C)cc1,i,i,i,i,i,49,49
CC(=O)N1CCN(C(=O)C2CCCN(C(=O)c3ccc4c(c3)NC(=O)CS4)C2)CC1 (stereo unspecified),nt,nt,nt,nt,nt,i,nt
COc1ccccc1CCNC(=O)c1ccc(Br)s1,i,i,i,i,i,118,i
CCOC(=O)C1CCCN(C(=O)C2COc3ccccc3O2)C1 (stereo unspecified),i,nt,i,i,i,45,i
CCc1nc2ccc(C(=O)N3CCN(c4ccccc4)CC3)cc2nc1CC,i,i,i,i,i,i,nt
CCOC(=O)N1CCC(=NNc2nc3ccccc3s2)CC1,i,i,i,i,i,38,i
O=C(Nc1cccc(F)c1)OCCCN1CCC2(CCC(c3ccccc3)CC2)C1 (stereo unspecified),nt,nt,nt,nt,nt,i,nt
